Reference: ChEMBL document CHEMBL1137220, “2-(2-(dimethylaminomethyl)phenoxy)-5-iodophenylamine: an improved serotonin transporter imaging agent” (J Med Chem, 2004)

What was measured:
[1] = target: Sodium-dependent serotonin transporter (Homo sapiens, UniProt P31645); assay: Binding affinity for serotonin transporter expressed in […] cells; assay type: cell-based
Outline: (§1)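 Membranes from confluent pig kidney LLC-PK₁ cells stably expressing the respective transporter, homogenized and pelleted, 30–40 μg protein. Incubated with 0.4 nM [¹²⁵I]IPT or [¹²⁵I]IDAM and 8–10 competitor concentrations (10⁻¹⁰ to 10⁻⁵ M) in 50 mM Tris-HCl pH 7.4, 120 mM NaCl, 0.1% BSA, 1 h at room temperature. Nonspecific binding was defined with 10 μM CFT for IPT and 1 μM IDAM for IDAM. Filtration, gamma counting, nonlinear regression for Ki.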

[2] = target: Sodium-dependent dopamine transporter (Homo sapiens, UniProt Q01959); assay: Binding affinity for dopamine transporter expressed in […] cells; assay type: cell-based; outline: as §1
Sodium-dependent dopamine transporter, sequence (Q01959 whole entry): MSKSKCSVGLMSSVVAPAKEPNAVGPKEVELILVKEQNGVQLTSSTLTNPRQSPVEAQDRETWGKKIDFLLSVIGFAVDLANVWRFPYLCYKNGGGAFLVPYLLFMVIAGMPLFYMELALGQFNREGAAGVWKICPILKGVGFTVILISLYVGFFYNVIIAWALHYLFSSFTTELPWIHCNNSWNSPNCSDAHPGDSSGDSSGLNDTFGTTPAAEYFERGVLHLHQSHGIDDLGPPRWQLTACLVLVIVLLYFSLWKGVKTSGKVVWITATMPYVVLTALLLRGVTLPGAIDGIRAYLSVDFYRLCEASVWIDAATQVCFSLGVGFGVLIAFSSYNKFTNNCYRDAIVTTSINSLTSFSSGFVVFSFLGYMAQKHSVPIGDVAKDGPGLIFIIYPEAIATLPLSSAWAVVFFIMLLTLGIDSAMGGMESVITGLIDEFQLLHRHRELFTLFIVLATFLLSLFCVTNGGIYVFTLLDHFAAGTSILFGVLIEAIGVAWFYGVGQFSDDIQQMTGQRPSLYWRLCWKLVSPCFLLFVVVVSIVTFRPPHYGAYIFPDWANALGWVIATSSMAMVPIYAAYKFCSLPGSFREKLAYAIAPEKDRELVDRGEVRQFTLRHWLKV

Sodium-dependent serotonin transporter, sequence (P31645 whole entry): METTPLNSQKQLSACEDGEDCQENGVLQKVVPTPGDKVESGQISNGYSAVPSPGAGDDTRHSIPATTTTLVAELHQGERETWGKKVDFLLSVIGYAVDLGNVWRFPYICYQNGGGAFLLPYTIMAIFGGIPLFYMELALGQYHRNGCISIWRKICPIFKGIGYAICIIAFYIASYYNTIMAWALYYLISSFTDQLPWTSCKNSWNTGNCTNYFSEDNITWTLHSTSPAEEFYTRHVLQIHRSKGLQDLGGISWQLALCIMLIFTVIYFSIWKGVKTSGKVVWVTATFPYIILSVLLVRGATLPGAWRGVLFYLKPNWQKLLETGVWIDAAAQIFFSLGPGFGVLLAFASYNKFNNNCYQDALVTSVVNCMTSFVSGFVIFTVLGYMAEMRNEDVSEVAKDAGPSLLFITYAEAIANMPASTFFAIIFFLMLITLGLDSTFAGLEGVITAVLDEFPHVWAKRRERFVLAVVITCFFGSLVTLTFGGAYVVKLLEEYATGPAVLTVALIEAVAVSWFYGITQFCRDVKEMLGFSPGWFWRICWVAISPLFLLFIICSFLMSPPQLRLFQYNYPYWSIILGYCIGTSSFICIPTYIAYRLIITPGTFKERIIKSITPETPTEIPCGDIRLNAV

Compound | Ki [1] | Ki [2]
CN(C)Cc1ccccc1Sc1ccc(C#N)cc1N [DASB] | – | > 1000 nM

Other lines, results leading:

Ki [1] | Ki [2] | Compound
0.09 nM | > 1000 nM | CN(C)Cc1ccccc1Sc1ccc(I)cc1CO
0.12 nM | > 1000 nM | CN(C)Cc1ccccc1Oc1ccc(I)cc1CO
48.6 nM | > 1000 nM | CN(C)Cc1ccccc1Cc1ccc(I)cc1N
0.01 nM | 840 nM | CN(C)Cc1ccccc1Sc1ccc(I)cc1N
